Experimental data as given in ChEMBL document CHEMBL3875202, “Design and optimization of aspartate N-acetyltransferase inhibitors for the potential treatment of Canavan disease” (Bioorg Med Chem, 2017).
pKi: −log10 of the molar value. Where a SMILES comes first, the peptide text is derived from it.

Assay: Inhibition of recombinant human His-tagged maltose binding protein fused ANAT expressed in Escherichia coli NiCo21(DE3) using L-aspartate as substrate after 15 mins in presence of acetyl-CoA by DTNB based spectrophotometric method
Procedure, shortened: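 MBP-ANAT-His fusion purified on Ni Sepharose then amylose column. Assay: 20 mM HEPES pH 7.4, 150 mM NaCl, 5% glycerol, 40 µM DTNB, 40 µM acetyl-CoA, 2 mM L-aspartate, 25 µg enzyme, 200 µl total. Read at 412 nm for at least 15 min. Ki from twofold inhibitor dilutions; no-inhibitor and no-aspartate/no-inhibitor controls; pH of top-dose wells checked.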

`O=C(O)C[C@H](NC(=O)OCc1ccccc1)C(=O)O` and `O=C(O)CC[C@H](NC(=O)OCc1ccccc1)C(=O)O` are within 0.2 log units of each other in pKi: 4.77 for the first, 4.92 for the second.

Compared with `O=C(O)CC[C@H](NC(=O)c1ccccc1)C(=O)O`, `O=C(O)CCC[C@H](NC(=O)c1ccccc1)C(=O)O` is 1.09 log units lower in pKi: 3.89 for the first, 2.80 for the second. The first binds more tightly here.

`O=C(O)CCNCc1ccc(C(=O)O)c(C(=O)O)c1` and `O=CCN(CC(=O)O)Cc1ccc(C(=O)O)c(C(=O)O)c1` are within 0.2 log units of each other in pKi: 2.77 for the first, 2.89 for the second.

Going from `C=CCN(CC(=O)O)Cc1ccc(C(=O)O)c(C(=O)O)c1` to `O=C(O)CN(Cc1ccc(C(=O)O)c(C(=O)O)c1)Cc1ccccc1Br`, the pKi rises from 3.14 to 3.94 (0.80 log units). The second binds more tightly here.

`O=C(O)CN(Cc1ccccc1)Cc1ccc(C(=O)O)c(C(=O)O)c1` and `O=C(O)CN(Cc1cccc(Br)c1)Cc1ccc(C(=O)O)c(C(=O)O)c1` are within 0.2 log units of each other in pKi: 3.38 for the first, 3.57 for the second.

Compared with `O=C(O)CN(Cc1ccc(C(=O)O)c(C(=O)O)c1)c1cccc2ccccc12`, `O=C(O)CCN(Cc1ccc(C(=O)O)c(C(=O)O)c1)c1cccc2ccccc12` is 0.53 log units higher in pKi: 3.94 for the first, 4.47 for the second. The second binds more tightly here.

Compared with `O=C(O)CN(Cc1ccc(C(=O)O)c(C(=O)O)c1)c1ccc2ccccc2c1`, `O=C(O)CN(Cc1ccc(C(=O)O)c(C(=O)O)c1)c1ccc(-c2ccccc2)cc1` is 0.25 log units lower in pKi: 3.27 for the first, 3.02 for the second. The first binds more tightly here.

Compared with `O=C(O)CN(CCN1CCOCC1)Cc1ccc(C(=O)O)c(C(=O)O)c1`, `Cc1cccc(CN(CC(=O)O)Cc2ccc(C(=O)O)c(C(=O)O)c2)c1` is 0.20 log units lower in pKi: 2.97 for the first, 2.77 for the second.

First: O=C(O)CN(Cc1ccc(Br)cc1)Cc1ccc(C(=O)O)c(C(=O)O)c1
Second: O=C(O)CCN(Cc1ccc(Br)cc1)Cc1ccc(C(=O)O)c(C(=O)O)c1
The pKi of the first is 0.51 log units lower: 2.92 for the first, 3.43 for the second. The second binds more tightly here.

Going from `Cc1ccccc1CN(CC(=O)O)Cc1ccc(C(=O)O)c(C(=O)O)c1` to `Cc1ccccc1CN(CCC(=O)O)Cc1ccc(C(=O)O)c(C(=O)O)c1`, the pKi rises from 2.85 to 3.14 (0.29 log units). The second binds more tightly here.

`Cc1ccc(CN(CC(=O)O)Cc2ccc(C(=O)O)c(C(=O)O)c2)cc1` and `Cc1ccc(CN(CCC(=O)O)Cc2ccc(C(=O)O)c(C(=O)O)c2)cc1` are within 0.2 log units of each other in pKi: 2.37 for the first, 2.56 for the second.

Going from `O=C(O)CN(Cc1ccc(C(=O)O)c(C(=O)O)c1)Cc1ccccc1C(F)(F)F` to `O=C(O)CCN(Cc1ccc(C(=O)O)c(C(=O)O)c1)Cc1ccccc1C(F)(F)F`, the pKi rises from 3.41 to 4.06 (0.65 log units).

First: O=C(O)CN(Cc1cccc(C(F)(F)F)c1)Cc1ccc(C(=O)O)c(C(=O)O)c1
Second: O=C(O)CCN(Cc1cccc(C(F)(F)F)c1)Cc1ccc(C(=O)O)c(C(=O)O)c1
The pKi of the first is 0.45 log units lower: 3.98 for the first, 4.43 for the second.

Compared with `O=C(O)CN(Cc1ccc(C(F)(F)F)cc1)Cc1ccc(C(=O)O)c(C(=O)O)c1`, `O=C(O)CCN(Cc1ccc(C(F)(F)F)cc1)Cc1ccc(C(=O)O)c(C(=O)O)c1` is 0.63 log units higher in pKi: 3.10 for the first, 3.73 for the second. The second binds more tightly here.

Compared with `O=C(O)CN(Cc1ccc(C(=O)O)c(C(=O)O)c1)Cc1ccccc1OC(F)(F)F`, `O=C(O)CN(Cc1cccc(OC(F)(F)F)c1)Cc1ccc(C(=O)O)c(C(=O)O)c1` is 0.28 log units higher in pKi: 3.33 for the first, 3.61 for the second. The second binds more tightly here.

`O=C(O)CN(Cc1ccc(OC(F)(F)F)cc1)Cc1ccc(C(=O)O)c(C(=O)O)c1` and `O=C(O)CN(Cc1ccc(OC(F)F)cc1)Cc1ccc(C(=O)O)c(C(=O)O)c1` are within 0.2 log units of each other in pKi: 3.13 for the first, 3.31 for the second.

Going from `O=C(O)CN(Cc1ccc(C(=O)O)cc1)Cc1ccc(C(=O)O)c(C(=O)O)c1` to `NC(=O)c1ccc(CN(CC(=O)O)Cc2ccc(C(=O)O)c(C(=O)O)c2)cc1`, the pKi falls from 3.98 to 2.73 (1.25 log units). The first binds more tightly here.

Compared with `CC(C)(C)c1ccc(CN(CC(=O)O)Cc2ccc(C(=O)O)c(C(=O)O)c2)cc1`, `CC(C)(C)c1ccc(CN(CCC(=O)O)Cc2ccc(C(=O)O)c(C(=O)O)c2)cc1` is 0.38 log units lower in pKi: 3.16 for the first, 2.78 for the second. The first binds more tightly here.

Going from `O=C(O)CN(Cc1ccc(C(F)(F)C(F)(F)C(F)(F)F)cc1)Cc1ccc(C(=O)O)c(C(=O)O)c1` to `CC(=O)c1ccc(CN(CC(=O)O)Cc2ccc(C(=O)O)c(C(=O)O)c2)cc1`, the pKi falls from 3.37 to 2.60 (0.77 log units). The first binds more tightly here.

Going from `CCCC(=O)N[C@@H](CCC(=O)O)C(=O)O` to `CCCC(=O)N[C@@H](CCCC(=O)O)C(=O)O`, the pKi falls from 3.57 to under 2.70.

Going from `O=C(O)C[C@H](NC(=O)CCCc1ccccc1)C(=O)O` to `O=C(O)C[C@H](NC(=O)CCc1ccccc1)C(=O)O`, the pKi rises from 3.70 to 4.51 (0.81 log units). The second binds more tightly here.

Compared with `O=C(O)CCN(Cc1ccc(C(=O)O)c(C(=O)O)c1)Cc1ccc(C(=O)O)cc1-c1ccccc1`, `O=C(O)CCN(Cc1ccc(C(=O)O)c(C(=O)O)c1)Cc1ccc(C(=O)O)cc1-c1cccc2ccccc12` is 0.59 log units lower in pKi: 4.32 for the first, 3.73 for the second.

First: O=C(O)CCN(Cc1ccc(C(=O)O)c(C(=O)O)c1)Cc1ccc(C(=O)O)cc1C(F)(F)F
Second: O=C(O)CCN(Cc1ccc(C(=O)O)c(C(=O)O)c1)Cc1ccc(C(=O)O)cc1F
The pKi of the first is 0.62 log units lower: 4.77 for the first, 5.39 for the second.

First: O=C(O)CC[C@H](NC(=O)CCc1ccccc1)C(=O)O
Second: O=C(O)CC[C@H](NC(=O)CCCc1ccccc1)C(=O)O
The pKi of the first is 1.21 log units higher: 4.42 for the first, 3.21 for the second. The first binds more tightly here.

`O=C(O)C[C@H](NCCCCc1ccccc1)C(=O)O` and `O=C(O)C[C@H](NCCCc1ccccc1)C(=O)O` are within 0.2 log units of each other in pKi: 4.00 for the first, 3.92 for the second.

`O=C(O)CCN(Cc1ccc(C(=O)O)c(C(=O)O)c1)Cc1c(Cl)cc(C(=O)O)cc1Cl` [listing 1 of 2 here] and `O=C(O)CCN(Cc1ccc(C(=O)O)c(C(=O)O)c1)Cc1c(Br)cc(C(=O)O)cc1Br` are within 0.2 log units of each other in pKi: 6.22 for the first, 6.11 for the second.

First: O=C(O)C[C@H](NC(=O)CCc1ccccc1C(F)(F)F)C(=O)O
Second: Cc1ccccc1CCC(=O)N[C@@H](CC(=O)O)C(=O)O
The pKi of the first is 0.45 log units higher: 4.00 for the first, 3.55 for the second. The first binds more tightly here.

First: O=C(O)CCN(Cc1ccc(C(=O)O)c(C(=O)O)c1)Cc1ccccc1Br
Second: O=C(O)CCN(Cc1cccc(Br)c1)Cc1ccc(C(=O)O)c(C(=O)O)c1
The pKi of the first is 0.24 log units lower: 3.76 for the first, 4.00 for the second.

First: O=C(O)CCC[C@H](NC(=O)Cc1ccccc1)C(=O)O
Second: O=C(O)CC[C@H](NC(=O)Cc1ccccc1)C(=O)O
The pKi of the first is 0.66 log units lower: 2.94 for the first, 3.60 for the second. The second binds more tightly here.

Compared with `O=C(O)C[C@H](NC(=O)c1ccc2ccccc2c1)C(=O)O`, `O=C(O)C[C@H](NC(=O)c1ccccc1)C(=O)O` is lower in pKi: 3.41 for the first, under 2.70 for the second. The first binds more tightly here.

First: O=C(CCc1ccccc1)NC(C(=O)O)C(=O)O
Second: O=C(O)CCC[C@H](NC(=O)CCc1ccccc1)C(=O)O
The pKi of the first is 0.31 log units higher: 2.85 for the first, 2.54 for the second.

`O=C(O)C[C@H](NC(=O)CCc1cccc(C(F)(F)F)c1)C(=O)O` and `O=C(O)C[C@H](NC(=O)CCc1ccc(O)c(O)c1)C(=O)O` are within 0.2 log units of each other in pKi: 2.91 for the first, 2.81 for the second.

`O=C(O)CCN(Cc1ccc(C(=O)O)c(C(=O)O)c1)Cc1ccc(C(=O)O)cc1Br` and `O=C(O)CCN(Cc1ccc(C(=O)O)c(C(=O)O)c1)Cc1ccc(C(=O)O)cc1Cl` are within 0.2 log units of each other in pKi: 5.70 for the first, 5.77 for the second.

Compared with `COc1ccc(CCC(=O)N[C@@H](CC(=O)O)C(=O)O)cc1`, `O=C(O)C[C@H](NC(=O)CCc1ccc(-c2ccccc2)cc1)C(=O)O` is 0.86 log units higher in pKi: 2.82 for the first, 3.68 for the second.

First: O=C(O)C[C@H](NC(=O)CBr)C(=O)O
Second: O=C(O)C[C@H](NC(=O)CCl)C(=O)O
The pKi of the first is lower: under 2.70 for the first, 3.70 for the second.

Compared with `O=C(O)CCN(Cc1ccc(C(=O)O)cc1)Cc1ccc(C(=O)O)c(C(=O)O)c1`, `O=C(O)CCN(Cc1ccc(C(=O)O)c(C(=O)O)c1)Cc1ccc(C(=O)O)c(C(F)(F)F)c1` is 1.51 log units lower in pKi: 4.54 for the first, 3.03 for the second. The first binds more tightly here.

Compared with `CC(C)(C)C(=O)N[C@@H](CCCC(=O)O)C(=O)O`, `CC(C)(C)C(=O)N[C@@H](CCC(=O)O)C(=O)O` is 0.43 log units higher in pKi: 3.12 for the first, 3.55 for the second.

First: Cc1cccc(CN(CCC(=O)O)Cc2ccc(C(=O)O)c(C(=O)O)c2)c1
Second: O=C(O)CCN(Cc1ccc(C(=O)O)c(C(=O)O)c1)Cc1c(Cl)cc(C(=O)O)cc1Cl [listing 2 of 2 here]
The pKi of the first is 2.96 log units lower: 3.25 for the first, 6.21 for the second.

`O=C(O)C[C@H](NC(=O)Cc1ccccc1)C(=O)O` and `O=C(O)C[C@H](NCc1ccccc1)C(=O)O` are within 0.2 log units of each other in pKi: 3.34 for the first, 3.21 for the second.

`O=C(O)CCN(Cc1ccc(C(=O)O)c(C(=O)O)c1)c1ccc(-c2ccccc2)cc1` and `O=C(O)CCC[C@H](NC(=O)CCCc1ccccc1)C(=O)O` are within 0.2 log units of each other in pKi: 3.26 for the first, 3.13 for the second.

Compared with `O=C(O)C[C@H](NC(=O)c1ccc(C(F)(F)F)cc1)C(=O)O`, `C[C@H](N)C(=O)N[C@@H](CC(=O)O)C(=O)O` (H-Ala-Asp-OH) is 0.62 log units lower in pKi: 3.42 for the first, 2.80 for the second. The first binds more tightly here.

Compared with `O=C(O)CCC[C@H](NC(=O)CCC(=O)O)C(=O)O`, `O=C(O)C[C@H](NCCc1ccccc1)C(=O)O` is higher in pKi: under 2.70 for the first, 3.60 for the second. The second binds more tightly here.

`O=C(O)/C=C(\Br)C(=O)O` showed a pKi of 3.44.
